In data set [1] the test system is U2OS. Put plainly: Induction of mitotic arrest in human U2OS cells assessed as mitotic index after 20 hrs by microscopic analysis.
For data set [2], the system named is U2OS. Put plainly: Growth inhibition of human U2OS cells after 72 hrs by sulforhodamine B assay. The class given is functional. Put shortly:
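GI50 in U2OS cells. Mean of at least two independent experiments, each in triplicate.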
(The SRB assay estimates cell density from bound dye.)

For data set [3], the species on record is Sus scrofa. Put plainly: Displacement of BODIPY-FL-vinblastine from porcine alpha/beta tubulin at 20 to 60 uM after 20 hrs by fluorescence polarization assay. The method in brief: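 Fluorescence polarization assay with FL-BODIPY-vinblastine tracer (2 μM) and tubulin (2 μM). Unlabeled vinblastine served as positive control. Ex/em 485/520 nm. Mean ± s.e.m. of one experiment run in triplicate.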
Background: In fluorescence polarisation assays a small probe gives low polarisation when free and higher when bound to something large.

Data set [4] is described as follows: Stability of the compound. The class given is physicochemical.
For data set [5], the species on record is Sus scrofa. Put plainly: Displacement of colchicine from porcine alpha/beta tubulin assessed as decrease in colchicine fluorescence intensity at 5 to 20 uM after 1 hr by spectrophotometric analysis relative to control. Put shortly: (§1)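 Colchicine (3 μM), tubulin (3 μM) and compound incubated 1 h at 37 °C. Colchicine fluorescence intensity read at ex/em 365/435 nm. Nocodazole served as positive control. Mean ± s.e.m. of one experiment run in triplicate.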

For data set [6], the species on record is Sus scrofa. Put plainly: Displacement of colchicine from porcine alpha/beta tubulin assessed as decrease in colchicine fluorescence intensity after 1 hr by spectrophotometric analysis. The method in brief:
as §1

For data set [7], the species on record is Sus scrofa. Put plainly: Inhibition of porcine alpha/beta tubulin polymerization at 10 uM after 1 hr by spectrophotometric analysis. Put shortly:
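Tubulin (3 mg/mL) incubated with compound (10 μM) and GTP at 37 °C for 1 h to monitor polymerization.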

A short description of data set [8]: Solubility of the compound. The class given is physicochemical.
In the next data set the target is Tubulin (Homo sapiens) (UniProt P68371+Q9H4B7+P0DPH7+P68366+Q13509+Q71U36+P04350+Q3ZCM7+P07437+P68363+Q9BQE3+Q6PEY2+Q13885+Q9BVA1+Q9BUF5). Put plainly: Binding affinity to tubulin in human U2OS cells assessed as disruption of tubulin network at 100 nM after 20 hrs by DAPI staining-based confocal microscopic analysis. The class given is cell-based. The method in brief:
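U2OS cells treated with compound, then stained with DAPI and an α-tubulin antibody. Tubulin network imaged by confocal microscopy.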

In data set [9] the test system is U2OS. Put plainly: Induction of mitotic arrest in human U2OS cells assessed as mitotic index after 72 hrs by microscopic analysis. Type of data set: functional, cell-based. To be noted: in the assay text read “after 20 hrs” for “after 72 hrs”. Put shortly: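 Phenotypic high content assay in U2OS osteosarcoma cells. Cells stained for phosphorylated histone H3 (mitotic marker) and Hoechst, imaged on an automated high content microscope. An algorithm scores the percentage of cells arrested in mitosis. MI EC50 is the mean of at least two independent experiments, each in triplicate.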

Data set [10] has as its system U2OS. Put plainly: Induction of mitotic arrest in human U2OS cells at 50 uM after 72 hrs by microscopic analysis relative to control. The class given is functional. To be noted: in the assay text read “after 20 hrs” for “after 72 hrs”. The method in brief: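 Primary screen in U2OS cells at a single 50 μM concentration, in triplicate. Cells stained for phospho-histone H3 with Hoechst counterstain and imaged by automated high content microscopy. Percentage of mitotically arrested cells calculated by algorithm.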

The nature of data set [11]: Solubility of the compound at >1 uM. The class given is physicochemical.

The source made the active and inactive calls. The rule behind the calls is not given here.

As to `CC(C)CNC(=O)c1ccc(-c2ccc(CC(=O)NCc3ccco3)cc2)cc1`, the EC50 in the data set on U2OS [1] is 101 nM. This compound also returned a GI50 with U2OS [2] of 46 nM.

On to `C[C@H](NC(=O)Cc1ccc(-c2ccccc2)cc1)c1ccccc1`, for which, in the data set with U2OS [1], the EC50 was more than 40000 nM.

On to `O=C(Cc1ccc(-c2ccccc2)cc1)NCc1ccncc1`, for which the EC50 in the data set on U2OS [1] worked out at 16600 nM.

Take `O=C(Cc1ccc2ccccc2c1)NCc1ccco1`: in the data set with U2OS [1], the half-maximal effective concentration (EC50) turned out to be 12900 nM.

With `COC(=O)c1ccc(-c2ccc(CC(=O)NCc3ccco3)cc2)cc1`, the EC50 with U2OS [1] was 73 nM. Further, the 50% growth inhibitory concentration (GI50) in the data set on U2OS [2] came out at 24 nM.

On to `O=C(Cc1ccc(-c2ccccc2)cc1)Nc1ccccc1`, for which, in the data set on U2OS [1], the concentration for a half-maximal effect (EC50) is more than 40000 nM.

Turning to `Cc1ccc(-c2ccc(CC(=O)NCc3ccco3)cc2)cc1F`, the EC50 with U2OS [1] was 340 nM. This compound displayed a 50% growth inhibitory concentration (GI50) with U2OS [2] of 100 nM.

As to `CNC(=O)c1ccc(-c2ccc(CC(=O)NCc3ccco3)cc2)cc1`, the inhibition entry in the data set listed under Sus scrofa [3] was “inactive”. Moreover, the Stability result in data set [4] is given as “Stable”. In addition, in the data set filed under Sus scrofa [5], the Imax is 45%. For the same compound, the 50% effective concentration (EC50) in the data set with U2OS [1] amounted to 51 nM. Moreover, the inhibition result in the data set filed under Sus scrofa [6] was “Dose-dependent effect”. Further, the inhibition result in the data set filed under Sus scrofa [7] was “Active”. For the same compound, the solubility result in [8] was “soluble”. The compound further showed a GI50 with U2OS [2] of 21 nM. The outcome at Tubulin (Homo sapiens) was Active.

Compound `O=C(Cc1ccc(-c2ccc(OC(F)(F)F)cc2)cc1)NCc1ccco1` came in with a concentration for 50% growth inhibition (GI50) in the data set with U2OS [2] of 120 nM.

Turning to `COc1cc(-c2ccc(CC(=O)NCc3ccco3)cc2)cc(OC)c1OC`, the EC50 in the data set with U2OS [1] was more than 40000 nM.

As to `CC(=O)c1ccccc1-c1ccc(CC(=O)NCc2ccco2)cc1`, in the data set on U2OS [1], the EC50 turned out to be 12900 nM.

As to `O=C(Cc1ccc(-c2ccccc2)cc1)NCc1cccc(Br)c1`, the EC50 with U2OS [1] is more than 40000 nM. For the same compound, in the data set filed under Sus scrofa [7], the inhibition entry is “inactive”.

For the compound `CC(=O)Nc1cccc(-c2ccc(CC(=O)NCc3ccco3)cc2)c1`, in the data set with U2OS [1], the EC50 stood at 490 nM. In the data set with U2OS [2], this compound displayed a 50% growth inhibitory concentration (GI50) of 120 nM.

For `O=C(NCc1ccco1)c1cnc2ccccc2c1`, the half-maximal effective concentration (EC50) in the data set with U2OS [1] is more than 40000 nM.

For the compound `O=C(Cc1ccc(-c2ccc(C(=O)O)cc2)cc1)NCc1ccco1`, the half-maximal effective concentration (EC50) in the data set on U2OS [1] was more than 20000 nM.

On to `COc1ccc(CNC(=O)Cc2ccc(-c3ccccc3)cc2)cc1`, for which the concentration for a half-maximal effect (EC50) with U2OS [1] amounted to 1900 nM.

For the compound `COC(=O)c1ccc(-c2ccc(CC(=O)NCc3ccccc3)cc2)cc1`, the EC50 in the data set on U2OS [1] stood at 81 nM. The compound also showed a GI50 in the data set with U2OS [2] of 27 nM.

`O=C(NCc1ccco1)c1ccc(-c2ccccc2)cc1`: the concentration giving a half-maximal response (EC50) in the data set on U2OS [1] is more than 40000 nM.

As to `COc1c(C)cc(-c2ccc(CC(=O)NCc3ccco3)cc2)cc1C`, in the data set with U2OS [1], the concentration giving a half-maximal response (EC50) is 1170 nM. Moreover, in the data set with U2OS [2], halving of growth (GI50) required 603 nM.

For `CN(Cc1ccccc1)C(=O)Cc1ccc(-c2ccccc2)cc1`, the concentration giving a half-maximal response (EC50) in the data set with U2OS [1] amounted to 29900 nM.

Consider `C[C@@H](NC(=O)Cc1ccc(-c2ccccc2)cc1)c1ccccc1`, for which the 50% effective concentration (EC50) with U2OS [1] stood at 4830 nM.

For the compound `O=C(Cc1ccc(-c2ccccc2)cc1)NCc1ccccn1`, the concentration giving a half-maximal response (EC50) in the data set on U2OS [1] worked out at 9700 nM.

Take `O=C(Cc1ccc(-c2ccc3c(c2)OCO3)cc1)NCc1ccco1`: the EC50 in the data set on U2OS [1] is 144 nM. This compound came in with a GI50 with U2OS [2] of 31 nM.

For `COC(=O)Nc1nc2cc(C(=O)c3cccs3)ccc2[nH]1` [NOCODAZOLE], the Imax in the data set filed under Sus scrofa [5] turned out to be 85%. The half-maximal effective concentration (EC50) in the data set on U2OS [1] was determined as 50 nM. Besides, the inhibition entry in the data set listed under Sus scrofa [7] is “Active”.

Turning to `O=C(NCc1ccco1)c1cc2ccccc2o1`, in the data set with U2OS [1], the EC50 is more than 40000 nM.

In the case of `CC(C)CNC(=O)Cc1ccc(-c2ccccc2)cc1`, the EC50 with U2OS [1] was more than 40000 nM.

As to `O=C(Cc1ccc(-c2ccccc2)cc1)NCc1ccco1`, the inhibition entry in the data set with U2OS [9] was “Dose-dependent effect”. Further, the EC50 with U2OS [1] turned out to be 510 nM. Also, the inhibition result in the data set filed under Sus scrofa [7] was “Active”. In the data set on U2OS [2], the GI50 turned out to be 150 nM. In the data set with U2OS [10], the Activity came out at 40%.

For the compound `CC(=O)c1ccc(-c2ccc(CC(=O)NCc3ccco3)cc2)cc1`, the EC50 in the data set on U2OS [1] came out at 76 nM. Besides, in the data set on U2OS [2], growth was halved (GI50) at 24 nM.

In the case of `O=C(Cc1ccc(-c2ccccc2)cc1)NCc1ccccc1`, the concentration for a half-maximal effect (EC50) with U2OS [1] was found to be 250 nM.

With `N#Cc1ccc(-c2ccc(CC(=O)NCc3ccco3)cc2)cc1`, the EC50 with U2OS [1] stood at 526 nM. In addition, the inhibition entry in the data set filed under Sus scrofa [7] is “Active”. The 50% growth inhibitory concentration (GI50) with U2OS [2] turned out to be 111 nM.

As to `CC(=O)c1ccc(-c2ccc(CC(=O)NCc3ccccc3)cc2)cc1`, the half-maximal effective concentration (EC50) with U2OS [1] was found to be 28 nM. In the data set on U2OS [2], this compound showed a GI50 of 11 nM. Further, the outcome on Tubulin (Homo sapiens) was Active. Besides, the solubility entry in data set [11] was “Insoluble”.

With `O=C(NCc1ccco1)c1ccccc1-c1ccccc1`, the EC50 with U2OS [1] is more than 40000 nM.

With `O=C(NCc1ccco1)c1ccc(C(=O)c2ccccc2)cc1`, in the data set with U2OS [1], the half-maximal effective concentration (EC50) is more than 40000 nM.

For orientation: EC50 means the midpoint of the concentration-response curve. The term GI50 denotes the concentration at which growth is held to half of that of the control. Higher therefore signals less potent growth inhibition.

Values taken from ChEMBL document CHEMBL3286391, “High content screening of diverse compound libraries identifies potent modulators of tubulin dynamics” (ACS Med Chem Lett, 2014).
